Results gathered from unrelated publications.
Protocols differ between the studies behind these lines.
Calcitonin-gene-related peptide receptor, CALCRL/RAMP1: Calcitonin-gene-related peptide receptor, CALCRL/RAMP1 (Homo sapiens, UniProt O60894+Q16602)
HTR1B: 5-hydroxytryptamine receptor 1B (HTR1B, Homo sapiens, UniProt P28222)
CDK7 with cyclin H: Cyclin-dependent kinase 7, with cyclin H (CDK7, Homo sapiens, UniProt P50613)

SMILES	target	test	setting	inhibition
Oc1cccc(Nc2nc(-c3ccc(F)cc3F)cs2)c1	Calcitonin-gene-related peptide receptor, CALCRL/RAMP1	cell-free assay	10 µM	3%
CC(=O)c1nn(CC(=O)N2C[C@H](F)C[C@H]2C(=O)Nc2cccc(Br)n2)c2ccc(-c3cnc(C)nc3)cc12	Prothrombin (F2, Homo sapiens, UniProt P00734)	enzyme activity, inhibitor	10 µM	1.2%
Cc1ccc(CNC(=O)[C@H](CCc2ccccc2)NC(=O)[C@H](CCc2ccccc2)NC(=O)[C@H](CCc2ccccc2)NC(=O)c2cnc(C)cn2)cc1	Calpain-1 catalytic subunit (CAPN1, Homo sapiens, UniProt P07384)	enzyme activity, inhibitor	100 µM	-9%
CCCNc1nc2ccccc2n1Cc1ccc(Cl)cc1	HTR1B	ligand displacement, radioligand	10 µM	-13.2%
O=C(c1ccc(Cl)cc1)N(Cc1ccccc1)C1CCCCC1	HTR1B	ligand displacement, radioligand	10 µM	-11.5%
CN(C)C1CCN(CC#Cc2nn(C3CCCC3)c3nc(NCc4ccccc4)ncc23)C1 (centres unmarked)	Mitogen-activated protein kinase 1 (MAPK1, Homo sapiens, UniProt P28482)	enzyme activity, inhibitor, FRET	0.1 µM	2%
CCN(CC)c1ccc(C2=NNC(=O)CC2C)cc1[N+](=O)[O-] (centres unmarked)	3',5'-cyclic-AMP phosphodiesterase 4D (PDE4D, Homo sapiens, UniProt Q08499)	enzyme activity, inhibitor	0.1 µM	20%
Oc1ccc(/C=C/c2cc(O)cc(O)c2)cc1	CDK7 with cyclin H	enzyme activity, inhibitor, ADP detection	10 µM	40%
CCN(CC)c1ccc(C2Nc3ccc(C(=O)c4ccccc4)cc3NC3=C2C(=O)CC(C)(C)C3)cc1 (centres unmarked)	HTR1B	ligand displacement, radioligand	10 µM	6%
C=C(C)[C@@H](CC=C(C)C)C[C@@]12C[C@@H](CC=C(C)C)C(C)(C)[C@@](CC=C(C)C)(C(=O)C(C(=O)c3ccc(O)c(O)c3)=C1O)C2=O	CDK7 with cyclin H	enzyme activity, inhibitor, ADP detection	10 µM	25.8%
CCN(Cc1ccccc1C(F)(F)F)C(=O)C1CCN(S(=O)(=O)c2ccc3[nH]ncc3c2)CC1	Prostaglandin E2 receptor EP4 subtype (PTGER4, Homo sapiens, UniProt P35408)	ligand displacement, radioligand	10 µM	33%
CC(/C=C/C=C(\C)C(=O)O)=C\C=C\C=C(C)\C=C\C=C(/C)C(=O)O	CDK7 with cyclin H	enzyme activity, inhibitor, ADP detection	10 µM	38.3%
CC(CN(C)C)C(Oc1cccc2ccccc12)c1cccs1 (centres unmarked)	Sodium-dependent dopamine transporter (Slc6a3, Rattus norvegicus, UniProt P23977)	ligand displacement, radioligand	10 µM, cell membranes	< 70%
Nc1nccc(-c2c[nH]c3ccc(Br)cc23)n1	CDK7 with cyclin H	enzyme activity, inhibitor, ADP detection	10 µM	-32%
COc1cc(NC(C)=O)c(Cl)cc1C(=O)Nc1nccs1	Calcitonin-gene-related peptide receptor, CALCRL/RAMP1	cell-free assay	10 µM	-1.3%
O=C(/C=C/C=C/c1ccc2c(c1)OCO2)N1CCCCC1	CDK7 with cyclin H	enzyme activity, inhibitor, ADP detection	10 µM	39.4%
O=C(CSc1nc2nccnc2c(=O)n1CCc1ccccc1)Nc1nccs1	Phosphatidylinositol 4-phosphate 5-kinase type-1 beta (PIP5K1B, Homo sapiens, UniProt O14986)	enzyme activity, inhibitor	10 µM	13%
